The values below come from ChEMBL document CHEMBL2203239, “Discovery of novel 2-(3-(2-chlorophenyl)pyrazin-2-ylthio)-N-arylacetamides as potent HIV-1 inhibitors using a structure-based bioisosterism approach” (Bioorg Med Chem, 2012).

The nature of data set [1]: Selectivity index, ratio of CC50 for HIV1 3B infected in human MT4 cells to EC50 for HIV1 3B. The settings on record: MT4 cells infected with HIV1 3B, read-out: Ratio CC50/EC50. It is filed as toxicity, cell-based. The gist of the method: (§1)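 Selectivity index calculated as CC50/EC50. Both values come from the parallel 5-day MTT assays in MT-4 cells, with mock-infected and HIV-infected wells on the same plate.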

A short description of data set [2]: Selectivity index, ratio of CC50 for HIV2 ROD infected in human MT4 cells to EC50 for HIV1 3B. In kind it is toxicity, cell-based. The settings on record: MT4 cells infected with HIV2 ROD, read-out: Ratio CC50/EC50. The gist of the method:
as §1

The nature of data set [3]: Cytotoxicity against HIV1 3B infected in human MT4 cells by MTT assay. In kind it is cell-based. The settings on record: MT4 cells infected with HIV1 3B. The essentials: (§2)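 Cytotoxicity measured in parallel on mock-infected MT-4 cells (6×10^5 cells/mL) that received culture medium instead of virus. Serial fivefold compound dilutions were run in triplicate. MTT read-out after 5 days at 540 and 690 nm, using the median OD of three wells. CC50 is the concentration that reduces OD540 of the mock-infected control by 50%.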
Background: Tetrazolium dyes change colour on reduction, which living cells bring about.

Data set [4] concerns Human immunodeficiency virus 1. In words: Antiviral activity against HIV1 3B infected in human MT4 cells assessed as inhibition of virus-induced cytopathic effect by MTT assay. It is filed as functional, organism-based. Conditions: Human immunodeficiency virus 1, 3B. The essentials:
(§3)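 MT-4 cells, spun 5 min at 1000 rpm and resuspended at 6×10^5 cells/mL, infected with HIV-1(IIIB) or HIV-2(ROD) at 100–300 CCID50. Compounds added at start as serial fivefold dilutions, triplicate wells. Viability read by MTT at 540 and 690 nm five days post-infection, using the median OD of three wells. EC50 is the concentration giving 50% protection against virus-induced cytopathicity.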
For orientation: Damage to the host cells serves as the signal in cytopathic effect assays.

Data set [5] can be described thus: Cytotoxicity against HIV2 ROD infected in human MT4 cells by MTT assay. In kind it is cell-based. Conditions: MT4 cells infected with HIV2 ROD. The essentials: as §2
The test system of data set [6] is Human immunodeficiency virus 2. Description: Antiviral activity against HIV2 ROD infected in human MT4 cells assessed as inhibition of virus-induced cytopathic effect by MTT assay. In kind it is functional, organism-based. Conditions: Human immunodeficiency virus 2, ISOLATE ROD. The essentials: as §3
Data set [7] concerns the target Human immunodeficiency virus type 1 reverse transcriptase (Human immunodeficiency virus 1, UniProt Q72547). Description: Inhibition of HIV1 recombinant reverse transcriptase assessed as incorporation of biotin-dUTP into […] by colorimetric analysis. The essentials:
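Highly purified recombinant HIV-1 RT, with […] as template primer on plate-linked nucleotides. Activity measured colorimetrically as incorporation of biotin-dUTP.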

Data set [8] has as its system Human immunodeficiency virus. Description: Antiviral activity against wild type HIV. Conditions: Human immunodeficiency virus 1. In kind it is functional, organism-based.
For data set [9], the system named is Human immunodeficiency virus. In words: Antiviral activity against HIV harboring reverse transcriptase K103N/Y181C mutant. In kind it is functional, organism-based. The settings on record: Human immunodeficiency virus 1. The gist of the method: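 MT-4 cells (6×10^5 cells/mL) were infected with 100–300 CCID50 of virus, and mock-infected cells were run in parallel. Compounds were tested in serial fivefold dilutions in triplicate wells. After 5 days, viability was read by MTT reduction at 540 and 690 nm using the median OD of three wells. EC50 is the concentration giving 50% protection against virus-induced cytopathicity.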

In the case of `O=C(CSc1nccnc1-c1ccccc1Cl)Nc1ccccc1`, the selectivity ratio in [1] and in [2] was < 1 throughout. Also, the values for the 50% cytotoxic concentration (CC50) in data set [3] and in data set [5] were 35 µM and 33 µM, respectively. The results for the concentration for a half-maximal effect (EC50) in data set [4] and in [6] were > 35 µM and > 33 µM, respectively.
`O=C(CSc1nccnc1-c1ccccc1Cl)Nc1ccccc1F`: the selectivity ratio in [1] was 9; in [2], < 1. The half-maximal cytotoxic concentration (CC50) in data set [3] is 48 µM; in data set [5] it was 91 µM. The figures for the EC50 in data set [4] and in data set [6] were 5.3 µM and > 91 µM, respectively.
Regarding `O=C(CSc1nccnc1-c1ccccc1Cl)Nc1ccccc1Cl`, the selectivity ratio in data set [1] is 7; in data set [2], < 1. The CC50 is 34 µM in data set [3] and 46 µM in data set [5]. For the same molecule, the EC50 in [4] is 4.6 µM; in data set [6], > 46 µM.
Consider `O=C(CSc1nccnc1-c1ccccc1Cl)Nc1ccc(Cl)cc1Cl`, for which the selectivity ratio in [1] is 6; in data set [2], < 1. For the same molecule, the CC50 is 29 µM in [3] and 34 µM in [5]. The EC50 is 5.2 µM in data set [4] and > 34 µM in data set [6].
On to `O=C(CSc1nccnc1-c1ccccc1Cl)Nc1ccccc1Br`, for which the selectivity ratio in data set [1] is 7; in data set [2], < 1. For the same molecule, the half-maximal cytotoxic concentration (CC50) in data set [3] is 31 µM; in data set [5] it was 41 µM. Further, the EC50 was 4.2 µM in data set [4] and > 41 µM in data set [6].
Take `Cc1ccc(NC(=O)CSc2nccnc2-c2ccccc2Cl)c(Br)c1`: the values for the selectivity ratio in data set [1] and in [2] were 9 and < 1, respectively. Besides, the CC50 in data set [3] came to 31 µM; in data set [5], 35 µM. Besides, the results for the half-maximal effective concentration (EC50) in data set [4] and in [6] were 4.3 µM and > 35 µM, respectively.
Regarding `O=C(CSc1nccnc1-c1ccccc1Cl)Nc1ccc(Cl)cc1Br`, the selectivity ratio was 5 in [1] and < 1 in [2]. Besides, the half-maximal cytotoxic concentration (CC50) in [3] was determined as 26 µM; in data set [5], 29 µM. Besides, the values for the EC50 in data set [4] and in data set [6] were 5.1 µM and > 29 µM, respectively.
Take `CC(=O)c1ccc(NC(=O)CSc2nccnc2-c2ccccc2Cl)c(Br)c1`: the selectivity ratio was 12 in [1] and < 1 in [2]. The CC50 in data set [3] came out at 30 µM; in data set [5], 31 µM. Also, the EC50 in [4] is 2.5 µM; in data set [6] it was > 31 µM.
With `COC(=O)c1ccc(NC(=O)CSc2nccnc2-c2ccccc2Cl)c(Br)c1`, the values for the selectivity ratio in data set [1] and in data set [2] were 25 and < 1, respectively. Moreover, the CC50 in data set [3] was determined as 95 µM; in [5], 108 µM. Besides, the values for the concentration giving a half-maximal response (EC50) in data set [4] and in data set [6] were 3.7 µM and > 108 µM, respectively.
Take `CCOC(=O)c1ccc(NC(=O)CSc2nccnc2-c2ccccc2Cl)c(Br)c1`: the selectivity ratio was 5 in data set [1] and < 1 in data set [2]. The CC50 in [3] turned out to be 45 µM; in data set [5], 62 µM. In addition, the concentration giving a half-maximal response (EC50) was 9 µM in data set [4] and > 62 µM in [6].
On to `O=C(CSc1nccnc1-c1ccccc1Cl)Nc1ccccc1[N+](=O)[O-]`, for which the selectivity ratio in data set [1] is 23; in data set [2], < 1. For the same molecule, in data set [7], the concentration for half-maximal inhibition (IC50) came out at 50 µM. Also, the CC50 in data set [3] came out at 39 µM; in [5], 55 µM. In addition, the values for the EC50 in [4] and in data set [6] were 1.7 µM and > 55 µM, respectively.
For the molecule `Cc1ccc(NC(=O)CSc2nccnc2-c2ccccc2Cl)c([N+](=O)[O-])c1`, the selectivity ratio is 19 in data set [1] and < 1 in [2]. Besides, the values for the CC50 in data set [3] and in data set [5] were 54 µM and 148 µM, respectively. Further, the half-maximal effective concentration (EC50) in data set [4] was 2.9 µM; in [6], > 148 µM.
As to `O=C(CSc1nccnc1-c1ccccc1Cl)Nc1cccnc1Cl`, the figures for the selectivity ratio in data set [1] and in [2] were 64 and < 1, respectively. Besides, the CC50 worked out at 152 µM in data set [3] and 166 µM in data set [5]. Moreover, the concentration for a half-maximal effect (EC50) is 2.3 µM in [4] and > 166 µM in data set [6].
On to `COC(=O)c1sccc1NC(=O)CSc1nccnc1-c1ccccc1Cl`, for which the selectivity ratio in [1] and in data set [2] was < 1 throughout. For the same molecule, the CC50 in data set [3] stood at 68 µM; in data set [5] it was 48 µM. For the same molecule, the EC50 is > 68 µM in [4] and > 48 µM in data set [6].
For `Cc1ccc2sc(NC(=O)CSc3nccnc3-c3ccccc3Cl)nc2c1`, the selectivity ratio in [1] and in data set [2] was < 1 throughout. Further, the figures for the 50% cytotoxic concentration (CC50) in [3] and in data set [5] were 32 µM and 30 µM, respectively. Further, the EC50 in data set [4] was > 32 µM; in [6], > 30 µM.
For `O=C(CSc1nccnc1-c1ccccc1Cl)N1CCCc2ccccc21`, the selectivity ratio in data set [1] and in [2] was < 1 in each case. Also, the cytotoxic concentration (CC50) in data set [3] was 33 µM; in [5], 34 µM. For the same molecule, the 50% effective concentration (EC50) in data set [4] is > 33 µM; in data set [6], > 34 µM.
For `O=C(CSc1nccnc1-c1ccccc1Cl)N1CCc2ccccc2C1`, the selectivity ratio in [1] is 8; in data set [2], < 1. Moreover, the CC50 was found to be 33 µM in data set [3] and 50 µM in data set [5]. For the same molecule, the EC50 in data set [4] is 4.1 µM; in [6] it was > 50 µM.
With `NS(=O)(=O)c1ccc(NC(=O)CSc2nnc(Br)n2-c2ccc(C3CC3)c3ccccc23)c(Cl)c1`, the concentration for a half-maximal effect (EC50) in data set [8] was 0.14 µM; in [9], 0.23 µM.
As to `CC(C)Nc1cccnc1N1CCN(C(=O)c2cc3cc(NS(C)(=O)=O)ccc3[nH]2)CC1` [DELAVIRDINE], in data set [1], the selectivity ratio was > 1100. The CC50 in [3] and in [5] was > 36 µM in each case.
Take `O=C1Nc2ccc(Cl)cc2[C@@](C#CC2CC2)(C(F)(F)F)O1` [EFAVIRENZ]: the half-maximal cytotoxic concentration (CC50) in [3] and in [5] was > 6.3 µM in each case.
Take `Cc1ccnc2c1NC(=O)c1cccnc1N2C1CC1` [NEVIRAPINE]: the CC50 in [3] and in data set [5] was > 15 µM throughout.
Turning to `Nc1ccn([C@H]2CC[C@@H](CO)O2)c(=O)n1` [ZALCITABINE], the selectivity ratio in data set [1] was > 93; in data set [2], > 74. Besides, the CC50 in [3] and in [5] was > 95 µM each time.
Regarding `Cc1cn([C@H]2C[C@H](N=[N+]=[N-])[C@@H](CO)O2)c(=O)[nH]c1=O` [ZIDOVUDINE], the selectivity ratio in data set [1] came out at 12200; in [2], 56900. The CC50 in [3] and in data set [5] was 249 µM in each case. Also, the half-maximal effective concentration (EC50) in data set [4] came out at 0.021 µM.

In general, CC50 refers to the concentration giving 50% cytotoxicity. A high value points to better tolerance by the cells. One may read the EC50 as the concentration at which the effect is half-maximal. As usually defined, the IC50 is the concentration at which inhibition is half-maximal.
